The term ED50 denotes the dose that gives a 50% effect, or the effect in half of the subjects. A low value points to greater potency.

For eight molecules, ED50, IC50 and Selectivity results are on record in ChEMBL document CHEMBL1125205, “Phosphorus-containing inhibitors of HMG-CoA reductase. 2. Synthesis and biological activities of a series of substituted pyridines containing a hydroxyphosphinyl moiety” (J Med Chem, 1991).

Assay [1] deals with Rattus norvegicus. In words: The compound was tested in vivo for inhibition of Cholesterol Biosynthesis from [14C]- acetate in rat after intravenous administration. Type of assay: functional. The method, boiled down:
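Male Sprague-Dawley rats (200-300 g) were kept on a reverse light cycle. Salt forms were given iv into the tail vein in saline, 5 min before ip sodium [1-14C]acetate (25 µCi/100 g), dosed 2 h before mid-dark. Blood was taken 2 h after mid-dark. Read-out: 14C nonsaponifiable plasma lipid per mL versus controls, 4-5 rats/group. ED50 from log dose regressions, mean of ≥2 experiments.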

For assay [2], the species on record is Rattus norvegicus. In words: The compound was tested for inhibition of Cholesterol synthesis from [14C]- Acetate in hepatocytes of rats. Type of assay: functional. As to conditions: Hepatocyte. A digest of the protocol:
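Rat hepatocytes were freshly isolated by collagenase perfusion, 70-90% viable. Cells were suspended at 5 × 10^6 per 2.0 mL in Tris pH 7.4 incubation medium with cofactors; DMSO was ≤1.0% final. Incubation was with [14C]acetate (2 µCi/mL) for 2.0 h at 37 °C. Lipids were extracted by Bligh-Dyer and the percent of label in the cholesterol peak was compared with controls. I50 from composite curves of two or more studies.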

Assay [3] has as its system Rattus norvegicus. In words: The compound was tested in vivo for inhibition of Cholesterol Biosynthesis from [14C]- acetate in rat after peroral administration. Format: functional. As to conditions: po.
A further assay is filed under the species Homo sapiens. The experiment in a line: The compound was tested for inhibition of Cholesterol synthesis from [14C]- Acetate in human skin fibroblasts. Format: functional. A digest of the protocol: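 Human skin fibroblasts (passage 7-27) were plated at 5 × 10^5 cells/well and cultured 18 h. Sterol synthesis was induced by 24 h in serum-free MEM with 1.0% fatty acid-free BSA. Cells were preincubated with compound for 30 min (DMSO ≤1.0%), then given sodium [1-14C]acetate at 2.0 µCi/mL for 4 h. Label in the extracted cholesterol peak was compared with controls. I50 from composite curves of ≥2 experiments.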

For assay [4], the target named is T1, 3-hydroxy-3-methylglutaryl-coenzyme A reductase (Rattus norvegicus, UniProt P51639).
T1 sequence (P51639 whole entry): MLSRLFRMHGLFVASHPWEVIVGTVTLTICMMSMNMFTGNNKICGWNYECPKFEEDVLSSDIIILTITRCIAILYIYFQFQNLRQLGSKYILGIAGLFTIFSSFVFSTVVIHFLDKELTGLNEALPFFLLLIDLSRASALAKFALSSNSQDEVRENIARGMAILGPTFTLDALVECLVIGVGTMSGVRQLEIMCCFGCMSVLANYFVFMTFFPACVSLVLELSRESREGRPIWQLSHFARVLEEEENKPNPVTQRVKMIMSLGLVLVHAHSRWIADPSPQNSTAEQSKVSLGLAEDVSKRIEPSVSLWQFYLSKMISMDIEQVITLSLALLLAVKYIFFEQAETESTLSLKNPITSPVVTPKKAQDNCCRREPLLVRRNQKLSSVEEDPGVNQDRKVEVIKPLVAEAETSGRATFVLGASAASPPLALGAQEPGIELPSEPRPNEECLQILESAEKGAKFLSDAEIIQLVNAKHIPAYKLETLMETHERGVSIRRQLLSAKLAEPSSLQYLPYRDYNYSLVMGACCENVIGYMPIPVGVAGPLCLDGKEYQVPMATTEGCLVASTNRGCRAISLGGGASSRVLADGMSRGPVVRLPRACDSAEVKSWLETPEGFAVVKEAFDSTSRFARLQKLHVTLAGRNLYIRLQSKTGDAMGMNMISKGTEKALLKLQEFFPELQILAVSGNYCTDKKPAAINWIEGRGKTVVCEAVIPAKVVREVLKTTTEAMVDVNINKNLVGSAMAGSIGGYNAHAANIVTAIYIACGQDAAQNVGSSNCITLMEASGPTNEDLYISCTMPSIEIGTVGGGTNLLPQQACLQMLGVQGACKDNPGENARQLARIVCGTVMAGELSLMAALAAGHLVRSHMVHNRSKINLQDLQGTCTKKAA
In words: In vitro for inhibition of rat HMG-CoA reductase. As to conditions: read-out: I50. A digest of the protocol:
(§1)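 Enzyme source: hepatic microsomes from cholestyramine-fed Sprague-Dawley rats. Final assay conditions: 0.04 M potassium phosphate pH 7.2, KCl, sucrose, EDTA, 10 mM DTT, 1% DMSO, 50-200 µg microsomal protein. Microsomes were preincubated with 2.7 mM NADPH for 15 min at 37 °C, then with compound for 15 min. 100 µM 14C-[D,L]-HMG-CoA was then added for 20 min at 37 °C. Read-out: 14C-mevalonate, corrected by 3H-mevalonate recovery. I50 taken from composite dose-response regressions, 2-5 experiments.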

Assay [5] is described as follows: It is the ratio of I50 fibroblasts to that of I50 hepatocytes. Type of assay: functional, Hepatocyte. A digest of the protocol: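 Selectivity is the ratio of I50 in human skin fibroblasts to I50 in freshly isolated rat hepatocytes. Each I50 came from [14C]acetate incorporation into cholesterol, measured as percent inhibition versus controls from composite dose-response data.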

Assay [6] has as its target T1, 3-hydroxy-3-methylglutaryl-coenzyme A reductase. In words: The compound was tested in vitro for inhibition of rat hepatic HMG-CoA reductase. Type of assay: functional. Conditions: read-out: I50. A digest of the protocol: as §1

pIC50: −log10 of the molar value.

Consider `CC[C@H](C)C(=O)O[C@@H]1C[C@@H](C)C=C2C=C[C@H](C)[C@H](CC[C@@H](O)C[C@H](O)CC(=O)[O-])C21.[Na+]` (some centres undefined), for which the ED50 in the assay with Rattus norvegicus [1] was determined as 0.033 mg/kg; in the assay with Rattus norvegicus [3], 0.4 mg/kg. Further, the pIC50 is 6.84 in the assay listed under Rattus norvegicus [2] (read-out: I50) and 7.73 in the assay filed under Homo sapiens (read-out: I50).
For `CCc1c(-c2ccccc2)nc(C(C)C)c(/C=C/P(=O)([O-])C[C@H](O)CC(=O)[O-])c1-c1ccc(F)cc1.[Na+].[Na+]`, the pIC50 is 9.26 in assay [4], 6.62 in the assay filed under Rattus norvegicus [2] (read-out: I 50) and 5.33 in the assay filed under Homo sapiens (read-out: I 50). In addition, the ED50 is 0.2 mg/kg with Rattus norvegicus [1] and more than 10 mg/kg in the assay on Rattus norvegicus [3]. The Selectivity in assay [5] is on record as 19.5.
Consider `CC(C)c1nc(-c2ccccc2)cc(-c2ccc(F)cc2)c1C#CP(=O)([O-])C[C@H](O)CC(=O)[O-].[Li+].[Li+]`, for which the pIC50 was 7.21 in assay [4], 6.71 in the assay listed under Rattus norvegicus [2] (read-out: I 50) and 5.03 in the assay listed under Homo sapiens (read-out: I 50). In addition, the figures for the ED50 in the assay on Rattus norvegicus [1] and in the assay on Rattus norvegicus [3] were 0.47 mg/kg and 3.9 mg/kg, respectively. Also, the Selectivity in assay [5] was 47.
For `CC(C)c1nc(-c2ccccc2)cc(-c2ccc(F)cc2)c1/C=C/P(=O)([O-])C[C@H](O)CC(=O)[O-].[Li+].[Li+]`, the pIC50 was 8.72 in assay [4], 7.11 in the assay filed under Rattus norvegicus [2] (read-out: I 50) and 5.70 in the assay listed under Homo sapiens (read-out: I 50). Moreover, the results for the ED50 in the assay with Rattus norvegicus [1] and in the assay on Rattus norvegicus [3] were 0.22 mg/kg and 21.4 mg/kg, respectively. For the same molecule, in assay [5], the Selectivity was 26.
For the molecule `Cc1c(-c2ccccc2)nc(C(C)C)c(/C=C/P(=O)([O-])C[C@H](O)CC(=O)[O-])c1-c1ccc(F)cc1.[Na+].[Na+]`, the pIC50 is 8.92 in assay [4], 6.59 in the assay filed under Rattus norvegicus [2] (read-out: I 50) and 5.70 in the assay listed under Homo sapiens (read-out: I 50). Further, the ED50 in the assay on Rattus norvegicus [1] amounted to 0.1 mg/kg; with Rattus norvegicus [3], 0.46 mg/kg. Further, the Selectivity in assay [5] is listed as 7.7.
For `CC(C)c1nc(C(C)(C)C)cc(-c2ccc(F)cc2)c1C#CP(=O)([O-])C[C@H](O)CC(=O)[O-].[Na+].[Na+]`, the pIC50 was 8.21 in assay [4], 6.25 in the assay listed under Rattus norvegicus [2] (read-out: I 50) and 5.62 in the assay filed under Homo sapiens (read-out: I 50). For the same molecule, the median effective dose (ED50) is 0.7 mg/kg in the assay with Rattus norvegicus [1] and 3.5 mg/kg in the assay with Rattus norvegicus [3]. For the same molecule, the Selectivity in assay [5] amounted to 4.3.
Take `Cc1c(-c2ccccc2)nc(C(C)C)c(C#CP(=O)([O-])C[C@H](O)CC(=O)[O-])c1-c1ccc(F)cc1.[Li+].[Li+]`: the results for the pIC50 (in assay [4]; in the assay filed under Rattus norvegicus [2] (read-out: I 50); in the assay listed under Homo sapiens (read-out: I 50)) were 8.35, 7.09 and 4.95, respectively. In addition, the values for the ED50 in the assay on Rattus norvegicus [1] and with Rattus norvegicus [3] were 0.13 mg/kg and 3.1 mg/kg, respectively. In addition, the Selectivity in assay [5] was 140.
With `CC[C@H](C)C(=O)O[C@H]1C[C@H](O)C=C2C=C[C@H](C)[C@H](CC[C@@H](O)C[C@@H](O)CC(=O)[O-])[C@H]21.[Na+]` [PRAVASTATIN SODIUM], in assay [6], the pIC50 is 7.62. Moreover, the values for the ED50 with Rattus norvegicus [1] and with Rattus norvegicus [3] were 0.053 mg/kg and 0.75 mg/kg, respectively. For the same molecule, the Selectivity in assay [5] came out at 31.
